Reference: ChEMBL document CHEMBL1240380, “Acinetobacter baumannii increases tolerance to antibiotics in response to monovalent cations” (Antimicrob Agents Chemother, 2010)
Activity calls are given as the source filed them. The calls are words filed in the database; no cut-off is given here.

Legend:
[1] = system: Acinetobacter baumannii; assay: Antibacterial activity against Acinetobacter baumannii isolate 5191 isolated from human urine; format: functional, organism-based
[2] = system: Acinetobacter baumannii; assay: Antibacterial activity against Acinetobacter baumannii isolate 2824 isolated from human urine; format: functional, organism-based
[3] = system: Acinetobacter baumannii; assay: Antibacterial activity against Acinetobacter baumannii isolate 2898 isolated from human ankle; format: functional, organism-based
[4] = system: Acinetobacter baumannii; assay: Antibacterial activity against Acinetobacter baumannii isolate 510 isolated from human sputum; format: functional, organism-based
[5] = system: Acinetobacter baumannii; assay: Antibacterial activity against Acinetobacter baumannii isolate 4860 isolated from human urine; format: functional, organism-based
[6] = system: Acinetobacter baumannii; assay: Antibacterial activity against Acinetobacter baumannii ATCC 17978 assessed as bacterial growth at 0.0625 mg/L in presence of 150 mM NaCl; format: functional
Procedure, shortened: (§1)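 Overnight cultures were diluted 1:100 in NaCl-free MHB and grown to OD600 0.4. They were then diluted to 10^5 CFU/ml in MHB with or without 150 mM NaCl, plus or minus antibiotic. Growth was run in triplicate for 12 h at 37°C with shaking at 180 rpm, and OD600 was read every 2 h.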

[7] = system: Acinetobacter baumannii; assay: Antibacterial activity against Acinetobacter baumannii ATCC 17978 isolated from human CSF; format: functional, organism-based
[8] = system: Acinetobacter baumannii; assay: Antibacterial activity against Acinetobacter baumannii using MHB medium assessed as bacterial growth at 0.09 mg/L in presence of 150 mM of KCl; format: functional, organism-based
Procedure, shortened: as §1, with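 “Growth-curve challenge with 150 mM KCl in place of NaCl. Overnight” for “Overnight”, “KCl,” for “NaCl,”, “plus” for “plus or minus”, “Cultures ran” for “Growth was run”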

[9] = system: Acinetobacter baumannii; assay: Antibacterial activity against Acinetobacter baumannii ATCC 17978 assessed as bacterial growth at 0.09 mg/L in presence of 150 mM NaCl; format: functional, organism-based; procedure, shortened: as §1

Compound	Activity [1]	Activity [2]	Activity [3]	Activity [4]	Activity [5]	Activity [6]	Activity [7]	Activity [8]	Activity [9]
O=C(O)c1cn(C2CC2)c2cc(N3CCNCC3)c(F)cc2c1=O	inactive	inactive	inactive	inactive	inactive	–	–	–	–
C[C@@H](O)[C@H]1C(=O)N2C(C(=O)O)=C(SCCNC=N)C[C@H]12	Active	Active	Active	Active	Active	inactive	Active	–	–
C[C@@H](O)[C@H]1C(=O)N2C(C(=O)O)=C(S[C@@H]3CN[C@H](C(=O)N(C)C)C3)[C@H](C)[C@H]12	–	Active	Active	Active	–	–	Active	–	–
C[C@H]1COc2c(N3CCN(C)CC3)c(F)cc3c(=O)c(C(=O)O)cn1c23	inactive	inactive	–	–	inactive	–	–	inactive	inactive
CO/N=C(\C(=O)N[C@@H]1C(=O)N2C(C(=O)[O-])=C(C[N+]3(C)CCCC3)CS[C@H]12)c1csc(N)n1	inactive	inactive	inactive	inactive	inactive	–	Active	–	–
CN(C)[C@@H]1C(O)=C(C(N)=O)C(=O)[C@@]2(O)C(O)=C3C(=O)c4c(O)cccc4[C@@](C)(O)[C@H]3C[C@@H]12	inactive	inactive	–	–	inactive	–	–	–	–
NC[C@H]1O[C@H](O[C@H]2[C@H](O)[C@@H](O[C@H]3O[C@H](CO)[C@@H](O)[C@H](N)[C@H]3O)[C@H](N)C[C@@H]2N)[C@H](N)C[C@@H]1O	inactive	inactive	inactive	inactive	inactive	–	Active	–	–
